One may read the MIC as the smallest concentration in the dilution series that meets the test's criterion for growth inhibition. The term pKd denotes the negative decadic logarithm of the Kd, by convention in mol/L.

pKd: −log10 of the molar value. In brackets after ≈: the same amount, converted by molar mass.

This note sets out measurements from ChEMBL document CHEMBL1649135, “Use of a surface plasmon resonance method to investigate antibiotic and plasma protein interactions” (Antimicrob Agents Chemother, 2009).

The subject of data set [1] is Staphylococcus aureus. Briefly: Antimicrobial activity against Staphylococcus aureus CIP 76.25 by microdilution method in presence of 0.1% alpha-1-acid glycoprotein. Type of data set: functional. In short, it runs like this: (§1)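 Broth microdilution MICs against S. aureus CIP 76.25 by CLSI (formerly NCCLS) standard methods, run in duplicate. Each test medium was supplemented with one serum component: 50% human serum, 4% HSA, 0.1% AGP or 1.6% human gamma globulins. These levels were chosen to match normal physiological concentrations. MIC was read as in standard testing.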
(Dilution methods test growth across graded concentrations, often in twofold steps.)

In data set [2] the test system is Staphylococcus aureus. Nature of the data set: Antimicrobial activity against Staphylococcus aureus CIP 76.25 by microdilution method in presence of 4% human serum albumin. Type of data set: functional. In short, it runs like this:
as §1

Data set [3] relates to Staphylococcus aureus. Nature of the data set: Antimicrobial activity against Staphylococcus aureus CIP 76.25 by microdilution method in presence of 50% human serum. The data set is classed as functional. In a few lines:
as §1

Data set [4] has as its system Staphylococcus aureus. Briefly: Antimicrobial activity against Staphylococcus aureus CIP 76.25 by microdilution method. The data set is classed as functional. In a few lines:
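S. aureus CIP 76.25 MICs determined in duplicate by CLSI standard broth microdilution.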

Data set [5] concerns Staphylococcus aureus. Nature of the data set: Antimicrobial activity against Staphylococcus aureus CIP 76.25 by microdilution method in presence of 1.6% gamma globulin. The data set is classed as functional. In short, it runs like this:
as §1

The target of data set [6] is T1, Albumin (Homo sapiens, UniProt P02768). Nature of the data set: Binding affinity to first site on human serum albumin by SPR. The data set is classed as ADME. In a few lines:
(§2)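 SPR on a BIACORE 3000 at 25°C. HSA was amine-coupled to a CM5 chip at 40 µg/ml in 10 mM acetate, pH 5.2. Drug was injected from 400 µM to 0.1 µM in twofold dilutions in PBS with 5% DMSO at 50 µl/min, with 30 s association and 30 s dissociation. Responses were reference-subtracted, read 10 s into the injection and DMSO-corrected. Dose-response curves gave KD or fraction of sites occupied.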
A general note: In SPR one partner is held on a chip, and binding of the other changes the refractive index at the surface.

A short description of data set [7]: Binding affinity to human alpha-1-acid glycoprotein assessed as compound binding sites level by SPR. The data set is classed as ADME. In a few lines:
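Ranking by SPR at 25°C. AGP was PDEA-modified and thiol-coupled to a CM5 chip; a reference surface carried no protein. Drugs at 250 µM in PBS with 5% DMSO were injected in randomized duplicates for 30 s at 50 µl/min. Responses were DMSO-calibration-corrected and normalized to a 10,000-RU immobilization level. Experiments were run in triplicate, mean ± SE.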

Data set [8] in a line: Protein binding in serum. As to conditions: read-out: PB (converted). The data set is classed as ADME, cell-free.
Data set [9] deals with T1, Albumin. Briefly: Binding affinity to human serum albumin assessed as fraction of binding sites occupied by compound at 22 to 44 ug/ml by SPR. Type of data set: ADME. As to conditions: isolated protein. In short, it runs like this:
(§3)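 HSA amine-coupled on CM5 chip at 25°C, with a reference flow cell lacking protein. Compound in PBS with 5% DMSO, injected at 400 to 0.1 µM in twofold dilutions, 50 µl/min, 30 s association and 30 s dissociation. Reference-subtracted responses read 10 s into injection and DMSO-corrected. Fraction of sites occupied plotted against drug concentration from dose-response curves.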

Data set [10] has as its target T1, Albumin. Nature of the data set: Binding affinity to human serum albumin assessed as fraction of binding sites occupied by compound at 180 ug/ml by SPR. As to conditions: isolated protein. The data set is classed as ADME. In a few lines:
as §3

In data set [11] the target is T1, Albumin. Briefly: Binding affinity to human serum albumin assessed as fraction of binding sites occupied by compound at 130 to 180 ug/ml by SPR. Type of data set: ADME. As to conditions: isolated protein. In a few lines:
as §2

Data set [12] concerns the target T1, Albumin. Nature of the data set: Binding affinity to human serum albumin assessed as fraction of binding sites occupied by compound at 20 ug/ml by SPR. Type of data set: ADME. As to conditions: isolated protein. In a few lines: as §3
Data set [13] concerns the target T1, Albumin. Briefly: Binding affinity to human serum albumin assessed as fraction of binding sites occupied by compound at 160 ug/ml by SPR. Type of data set: ADME. As to conditions: isolated protein. In a few lines:
as §3

Data set [14] concerns the target T1, Albumin. Briefly: Binding affinity to human serum albumin assessed as fraction of binding sites occupied by compound at 215 to 430 ug/ml by SPR. Type of data set: ADME. As to conditions: isolated protein. In short, it runs like this: as §3
The target in data set [15] is T1, Albumin. Nature of the data set: Binding affinity to human serum albumin assessed as fraction of binding sites occupied by compound at 245 ug/ml by SPR. As to conditions: isolated protein. Type of data set: ADME. In short, it runs like this:
as §2

In data set [16] the target is T1, Albumin. Briefly: Binding affinity to human serum albumin assessed as fraction of binding sites occupied by compound at 80 to 120 ug/ml by SPR. The data set is classed as ADME. As to conditions: isolated protein. In a few lines:
as §2

The target of data set [17] is T1, Albumin. Briefly: Binding affinity to human serum albumin assessed as fraction of binding sites occupied by compound at >325 ug/ml by SPR. Type of data set: ADME. As to conditions: isolated protein. In a few lines:
as §2

For data set [18], the target named is T1, Albumin. Briefly: Binding affinity to human serum albumin assessed as fraction of binding sites occupied by compound at 146 to 220 ug/ml by SPR. As to conditions: isolated protein. The data set is classed as ADME. In a few lines: as §2
Data set [19] addresses T1, Albumin. Nature of the data set: Binding affinity to human serum albumin assessed as fraction of binding sites occupied by compound at 7 to 15 ug/ml by SPR. Type of data set: ADME. As to conditions: isolated protein. In short, it runs like this:
as §2

Data set [20] concerns the target T1, Albumin. Nature of the data set: Binding affinity to human serum albumin assessed as fraction of binding sites occupied by compound at 60 ug/ml by SPR. The data set is classed as ADME. As to conditions: isolated protein. In short, it runs like this: as §2
Data set [21] concerns the target T1, Albumin. Nature of the data set: Binding affinity to human serum albumin assessed as fraction of binding sites occupied by compound at 120 ug/ml by SPR. The data set is classed as ADME. As to conditions: isolated protein. In a few lines: as §2

T1 sequence (P02768 whole entry): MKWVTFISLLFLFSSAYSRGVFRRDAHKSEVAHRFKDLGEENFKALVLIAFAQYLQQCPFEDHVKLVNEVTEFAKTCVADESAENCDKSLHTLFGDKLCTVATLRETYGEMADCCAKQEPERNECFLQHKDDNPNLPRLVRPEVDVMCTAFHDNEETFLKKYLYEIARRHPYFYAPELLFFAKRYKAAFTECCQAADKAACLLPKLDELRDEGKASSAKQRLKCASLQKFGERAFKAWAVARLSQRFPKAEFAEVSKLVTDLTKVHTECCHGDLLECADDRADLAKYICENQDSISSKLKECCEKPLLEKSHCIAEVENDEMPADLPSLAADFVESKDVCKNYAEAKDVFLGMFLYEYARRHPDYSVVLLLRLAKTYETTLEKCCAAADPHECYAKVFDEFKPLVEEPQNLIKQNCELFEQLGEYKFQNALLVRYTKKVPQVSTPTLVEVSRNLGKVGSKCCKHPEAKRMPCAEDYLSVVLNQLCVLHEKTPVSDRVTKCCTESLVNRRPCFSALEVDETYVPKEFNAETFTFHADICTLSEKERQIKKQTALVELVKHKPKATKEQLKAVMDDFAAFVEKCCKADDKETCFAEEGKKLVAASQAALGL

Regarding `CO/N=C(\C(=O)N[C@@H]1C(=O)N2C(C(=O)O)=C(COC(C)=O)CS[C@H]12)c1csc(N)n1` [CEFOTAXIME], the MIC in the data set with Staphylococcus aureus [1] was determined as 1 µg/mL; in the data set with Staphylococcus aureus [2], 1 µg/mL; in the data set on Staphylococcus aureus [3] it was 4 µg/mL; against Staphylococcus aureus [4], 0.781 µg/mL (≈ 1.71 µM); with Staphylococcus aureus [5] it was 2 µg/mL. This molecule gave a pKd on Albumin [6] of 4.92. Also, the Ratio in data set [7] is reported as less than 1; on Albumin [9] it was 0.5; on Albumin [10], 1. Further, in data set [8], the fraction unbound was 0.97.
In turn, `CN[C@H](CC(C)C)C(=O)N[C@H]1C(=O)N[C@@H](CC(N)=O)C(=O)N[C@H]2C(=O)N[C@H]3C(=O)N[C@H](C(=O)N[C@H](C(=O)O)c4cc(O)cc(O)c4-c4cc3ccc4O)[C@H](O)c3ccc(c(Cl)c3)Oc3cc2cc(c3O[C@@H]2O[C@H](CO)[C@@H](O)[C@H](O)[C@H]2O[C@H]2C[C@](C)(N)[C@H](O)[C@H](C)O2)Oc2ccc(cc2Cl)[C@H]1O` [VANCOMYCIN] displayed an MIC against Staphylococcus aureus [4] of 0.781 µg/mL (≈ 0.539 µM). For the same molecule, the pKd at Albumin [6] was 4.92. Also, the fraction unbound in data set [8] was 0.9.
Consider `CC1COc2c(N3CCN(C)CC3)c(F)cc3c(=O)c(C(=O)O)cn1c23` (configuration not stated) [OFLOXACIN], for which the MIC with Staphylococcus aureus [1] worked out at 1 µg/mL; in the data set on Staphylococcus aureus [2] it was 1 µg/mL; in the data set on Staphylococcus aureus [3], 2 µg/mL; with Staphylococcus aureus [4], 0.195 µg/mL (≈ 0.54 µM); in the data set on Staphylococcus aureus [5], 2 µg/mL. On Albumin [6], this molecule showed a pKd of 4.92.
On to `CN(C)c1ccc(O)c2c1C[C@H]1C[C@H]3[C@H](N(C)C)C(O)=C(C(N)=O)C(=O)[C@@]3(O)C(O)=C1C2=O` [MINOCYCLINE], for which the MIC came to 1 µg/mL in the data set with Staphylococcus aureus [1]; 4 µg/mL in the data set with Staphylococcus aureus [2]; 4 µg/mL in the data set on Staphylococcus aureus [3]; 0.195 µg/mL (≈ 0.426 µM) with Staphylococcus aureus [4]; 1 µg/mL in the data set on Staphylococcus aureus [5]. At Albumin [6], this molecule gave a pKd of 4.92. In addition, in data set [7], the Ratio is less than 1. In addition, the fraction unbound in [8] was 0.46.
Consider `CCC[C@@H]1C[C@@H](C(=O)N[C@@H]([C@H]2O[C@H](SC)[C@H](O)[C@@H](O)[C@H]2O)[C@@H](C)O)N(C)C1` [LINCOMYCIN], for which the MIC in the data set on Staphylococcus aureus [1] was 2 µg/mL; in the data set on Staphylococcus aureus [2], 2 µg/mL; with Staphylococcus aureus [3] it was 2 µg/mL; with Staphylococcus aureus [4], 0.391 µg/mL (≈ 0.962 µM); in the data set with Staphylococcus aureus [5], 1 µg/mL. The pKd on Albumin [6] was 4.92. For the same molecule, the figures for the Ratio (in data set [7]; on Albumin [11]) were less than 1 and 0.5, respectively. The fraction unbound in [8] is 0.25.
For the molecule `CC(=O)O[C@H]1C[C@@]2(C)[C@@H](C[C@@H](O)[C@H]3[C@@]4(C)CC[C@@H](O)[C@@H](C)[C@@H]4CC[C@@]32C)/C1=C(\CCC=C(C)C)C(=O)O` [FUSIDIC ACID], the MIC with Staphylococcus aureus [1] was determined as 2 µg/mL; in the data set with Staphylococcus aureus [2], 256 µg/mL; in the data set on Staphylococcus aureus [3], 1020 µg/mL; against Staphylococcus aureus [4], 0.049 µg/mL (≈ 0.0948 µM); in the data set on Staphylococcus aureus [5] it was 2 µg/mL. On Albumin [6], the pKd was 4.92. Also, the Ratio in data set [7] is less than 1; on Albumin [12] it was 0.5; on Albumin [13], 1; on Albumin [14] it was 1.5. Further, the fraction unbound in data set [8] is 0.03.
On to `CO[C@H]1/C=C/O[C@@]2(C)Oc3c(C)c(O)c4c(O)c(c(/C=N/N5CCN(C)CC5)c(O)c4c3C2=O)NC(=O)/C(C)=C\C=C\[C@H](C)[C@H](O)[C@@H](C)[C@@H](O)[C@@H](C)[C@H](OC(C)=O)[C@@H]1C` [RIFAMPIN], for which the MIC in the data set with Staphylococcus aureus [1] amounted to 1 µg/mL; in the data set on Staphylococcus aureus [2] it was 4 µg/mL; with Staphylococcus aureus [3], 4 µg/mL; with Staphylococcus aureus [4], 0.049 µg/mL (≈ 0.0595 µM); with Staphylococcus aureus [5], 2 µg/mL. Further, the pKd on Albumin [6] is 4.92. The Ratio is listed as less than 1 in data set [7], 0.5 on Albumin [15], 1 on Albumin [16] and 1.5 at Albumin [17]. In data set [8], the fraction unbound is 0.36.
As for `CC[C@H]1OC(=O)[C@H](C)[C@@H](O[C@H]2C[C@@](C)(OC)[C@@H](O)[C@H](C)O2)[C@H](C)[C@@H](O[C@@H]2O[C@H](C)C[C@H](N(C)C)[C@H]2O)[C@](C)(O)C[C@@H](C)C(=O)[C@H](C)[C@@H](O)[C@]1(C)O` [ERYTHROMYCIN], the MIC in the data set with Staphylococcus aureus [1] came out at 2 µg/mL; in the data set on Staphylococcus aureus [2], 2 µg/mL; in the data set on Staphylococcus aureus [3] it was 2 µg/mL; against Staphylococcus aureus [4], 0.195 µg/mL (≈ 0.266 µM); in the data set with Staphylococcus aureus [5], 2 µg/mL. The molecule further showed a pKd at Albumin [6] of 4.92. Besides, the Ratio is less than 1 in data set [7] and 0.5 on Albumin [18]. Further, the fraction unbound in [8] is 0.81.
As to `CO[C@@H]1[C@@H](OC(N)=O)[C@@H](O)[C@H](Oc2ccc3c(O)c(NC(=O)c4ccc(O)c(CC=C(C)C)c4)c(=O)oc3c2C)OC1(C)C` [NOVOBIOCIN], the MIC with Staphylococcus aureus [1] stood at 2 µg/mL; in the data set on Staphylococcus aureus [2] it was 256 µg/mL; in the data set with Staphylococcus aureus [3] it was 1020 µg/mL; in the data set on Staphylococcus aureus [4] it was 0.049 µg/mL (≈ 0.08 µM); with Staphylococcus aureus [5], 2 µg/mL. At Albumin [6], the pKd was 4.92. Besides, the Ratio is on record as less than 1 in [7], 0.5 on Albumin [19], 1 at Albumin [20] and 1.5 on Albumin [21].
